Measurements reported in ChEMBL document CHEMBL4257493, “Discovery of 7-hydroxyaporphines as conformationally restricted ligands for beta-1 and beta-2 adrenergic receptors” (Medchemcomm, 2018).
pIC50, pKi: −log10 of the molar value. Active and inactive are the calls of the source. The rule behind the calls is not given here.

Columns and labels:
[1] = biological target: T1, Beta-2 adrenergic receptor (Homo sapiens, UniProt P07550); assay: Displacement of [3H]-CGP-12177 from human beta2-adrenergic receptor
Target sequence in this assay (P07550 whole entry): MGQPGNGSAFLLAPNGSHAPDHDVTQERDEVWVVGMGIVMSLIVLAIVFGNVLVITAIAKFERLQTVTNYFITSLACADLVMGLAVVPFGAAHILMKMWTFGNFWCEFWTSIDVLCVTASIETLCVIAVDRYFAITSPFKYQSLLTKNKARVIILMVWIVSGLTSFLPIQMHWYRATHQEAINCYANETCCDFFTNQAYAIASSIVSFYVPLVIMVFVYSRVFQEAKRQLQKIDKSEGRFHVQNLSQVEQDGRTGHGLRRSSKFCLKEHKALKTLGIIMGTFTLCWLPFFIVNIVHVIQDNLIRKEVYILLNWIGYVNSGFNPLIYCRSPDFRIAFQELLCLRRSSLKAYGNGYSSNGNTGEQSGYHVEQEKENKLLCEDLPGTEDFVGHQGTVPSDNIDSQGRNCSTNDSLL

[2] = biological target: T2, Beta-1 adrenergic receptor (Homo sapiens, UniProt P08588); assay: Displacement of [3H]-CGP-12177 from human beta1-adrenergic receptor
Target sequence in this assay (P08588 whole entry): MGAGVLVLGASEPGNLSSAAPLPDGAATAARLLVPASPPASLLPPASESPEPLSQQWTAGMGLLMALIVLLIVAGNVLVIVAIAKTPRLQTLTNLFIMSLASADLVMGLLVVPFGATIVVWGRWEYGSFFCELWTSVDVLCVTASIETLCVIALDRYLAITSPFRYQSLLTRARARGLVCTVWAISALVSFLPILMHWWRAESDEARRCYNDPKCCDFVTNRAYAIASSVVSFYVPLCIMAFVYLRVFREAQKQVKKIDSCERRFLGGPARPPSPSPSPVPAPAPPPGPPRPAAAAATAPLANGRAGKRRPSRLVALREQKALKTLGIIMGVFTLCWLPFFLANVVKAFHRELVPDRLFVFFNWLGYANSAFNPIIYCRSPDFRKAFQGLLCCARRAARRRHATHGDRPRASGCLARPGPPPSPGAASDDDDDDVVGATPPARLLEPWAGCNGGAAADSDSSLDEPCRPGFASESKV

[3] = biological target: T3, Beta-3 adrenergic receptor (Homo sapiens, UniProt P13945); assay: Displacement of [3H]-CGP-12177 from human beta3-adrenergic receptor
Target sequence in this assay (P13945 whole entry): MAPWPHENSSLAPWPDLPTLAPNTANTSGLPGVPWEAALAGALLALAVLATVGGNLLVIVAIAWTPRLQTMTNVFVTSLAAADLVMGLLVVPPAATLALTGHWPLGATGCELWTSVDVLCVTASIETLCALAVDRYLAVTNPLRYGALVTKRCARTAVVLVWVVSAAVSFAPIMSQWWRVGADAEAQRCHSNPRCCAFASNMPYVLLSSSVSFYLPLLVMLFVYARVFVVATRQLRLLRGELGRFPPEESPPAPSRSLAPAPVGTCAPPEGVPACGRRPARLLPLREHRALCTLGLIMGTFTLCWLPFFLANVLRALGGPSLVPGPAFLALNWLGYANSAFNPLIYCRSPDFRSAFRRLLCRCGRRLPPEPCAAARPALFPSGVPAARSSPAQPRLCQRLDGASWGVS

Homo sapiens = species: Homo sapiens; assay: Ratio of IC50 for human beta3-adrenergic receptor to IC50 for human beta1-adrenergic receptor
[4] = biological target: T2, Beta-1 adrenergic receptor; assay: Antagonist activity at human beta1-adrenergic receptor expressed in CHO-K1 cells assessed as decrease in isoproterenol-induced cAMP accumulation after 15 mins by HTRF assay; format: functional, cell-based
Summary of the method: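 Run as a contract service: human beta1 receptor in CHO-K1 cells, with antagonist mode against isoproterenol-stimulated cAMP. Incubation 15 min at 37 °C in HBSS with 5 mM HEPES, 0.1% BSA and 100 µM IBMX, pH 7.4, in 0.40% DMSO vehicle. cAMP accumulation read by HTRF; dose-response curves.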
Target sequence in this assay (P08588 whole entry): as the sequence (P08588 whole entry) above

[5] = biological target: T1, Beta-2 adrenergic receptor; assay: Antagonist activity at human beta2-adrenergic receptor expressed in CHO-K1 cells assessed as decrease in procaterol-induced cAMP accumulation after 20 mins by HTRF assay; format: functional, cell-based
Summary of the method: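 Contract functional assay on human beta2 receptor expressed in CHO cells, with antagonist mode against agonist-stimulated cAMP. Incubation 20 min at 37 °C in HBSS, 5 mM HEPES, 0.1% BSA, 100 µM IBMX, pH 7.4, with 0.40% DMSO vehicle. HTRF quantitation of cAMP accumulation; dose-response curves.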
Target sequence in this assay (P07550 whole entry): as the sequence (P07550 whole entry) above

[6] = biological target: 5-hydroxytryptamine receptor 1A (Homo sapiens, UniProt P08908); assay: Binding affinity to 5-HT1A receptor (unknown origin) assessed as inhibition of radioligand binding by radioligand competition binding assay
[7] = biological target: T4, 5-hydroxytryptamine receptor 1B (Homo sapiens, UniProt P28222); assay: Binding affinity to 5-HT1B receptor (unknown origin) assessed as inhibition of radioligand binding by radioligand competition binding assay
[8] = biological target: T5, 5-hydroxytryptamine receptor 1D (Homo sapiens, UniProt P28221); assay: Binding affinity to 5-HT1D receptor (unknown origin) assessed as inhibition of radioligand binding by radioligand competition binding assay
[9] = biological target: T6, 5-hydroxytryptamine receptor 2B (Homo sapiens, UniProt P41595); assay: Binding affinity to 5-HT2B receptor (unknown origin) assessed as inhibition of radioligand binding by radioligand competition binding assay
[10] = biological target: T7, 5-hydroxytryptamine receptor 6 (Homo sapiens, UniProt P50406); assay: Binding affinity to 5-HT6 receptor (unknown origin) assessed as inhibition of radioligand binding by radioligand competition binding assay
[11] = biological target: T8, 5-hydroxytryptamine receptor 7 (Homo sapiens, UniProt P34969); assay: Binding affinity to 5-HT7 receptor (unknown origin) assessed as inhibition of radioligand binding by radioligand competition binding assay
[12] = biological target: Alpha-2A adrenergic receptor (Homo sapiens, UniProt P08913); assay: Binding affinity to andrenergic alpha2A receptor (unknown origin) assessed as inhibition of radioligand binding by radioligand competition binding assay
[13] = biological target: Alpha-2B adrenergic receptor (Homo sapiens, UniProt P18089); assay: Binding affinity to andrenergic alpha2B receptor (unknown origin) assessed as inhibition of radioligand binding by radioligand competition binding assay
[14] = biological target: T2, Beta-1 adrenergic receptor; assay: Binding affinity to andrenergic beta1 receptor (unknown origin) assessed as inhibition of radioligand binding by radioligand competition binding assay
Target sequence in this assay (P08588 whole entry): as the sequence (P08588 whole entry) above

[15] = biological target: T1, Beta-2 adrenergic receptor; assay: Binding affinity to andrenergic beta2 receptor (unknown origin) assessed as inhibition of radioligand binding by radioligand competition binding assay
Target sequence in this assay (P07550 whole entry): as the sequence (P07550 whole entry) above

[16] = biological target: T3, Beta-3 adrenergic receptor; assay: Binding affinity to andrenergic beta3 receptor (unknown origin) assessed as inhibition of radioligand binding by radioligand competition binding assay
Target sequence in this assay (P13945 whole entry): as the sequence (P13945 whole entry) above

[17] = biological target: T2, Beta-1 adrenergic receptor; assay: Agonist activity at human beta1-adrenergic receptor expressed in CHO-K1 cells assessed as induction of cAMP accumulation after 15 mins by HTRF assay; format: functional, cell-based
Summary of the method: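 cAMP accumulation in human β1-expressing CHO-K1 cells, quantified by HTRF. Vehicle 0.40% DMSO. Incubation 15 minutes at 37°C in HBSS with 5 mM HEPES, 0.1% BSA and 100 μM IBMX, pH 7.4. Run by a contract screening service.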
Target sequence in this assay (P08588 whole entry, looked up): as the sequence (P08588 whole entry) above

[18] = biological target: T1, Beta-2 adrenergic receptor; assay: Agonist activity at human beta2-adrenergic receptor expressed in CHO-K1 cells assessed as increase in cAMP accumulation after 20 mins by HTRF assay; format: functional, cell-based
Summary of the method: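 Human β2 receptor expressed in CHO cells; cAMP accumulation read out by HTRF. Vehicle 0.40% DMSO. Incubated 20 minutes at 37°C in HBSS, 5 mM HEPES, 0.1% BSA, 100 μM IBMX, pH 7.4. Performed by a contract screening service.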
Target sequence in this assay (P07550 whole entry, looked up): as the sequence (P07550 whole entry) above

[19] = biological target: 5-hydroxytryptamine receptor 1A (Homo sapiens) (UniProt P08908); assay: Binding affinity to 5-HT1A receptor (unknown origin) assessed as inhibition of radioligand binding at 10 uM by radioligand competition binding assay
[20] = biological target: T4, 5-hydroxytryptamine receptor 1B; assay: Binding affinity to 5-HT1B receptor (unknown origin) assessed as inhibition of radioligand binding at 10 uM by radioligand competition binding assay
[21] = biological target: T5, 5-hydroxytryptamine receptor 1D; assay: Binding affinity to 5-HT1D receptor (unknown origin) assessed as inhibition of radioligand binding at 10 uM by radioligand competition binding assay
[22] = biological target: T6, 5-hydroxytryptamine receptor 2B; assay: Binding affinity to 5-HT2B receptor (unknown origin) assessed as inhibition of radioligand binding at 10 uM by radioligand competition binding assay
[23] = biological target: T7, 5-hydroxytryptamine receptor 6; assay: Binding affinity to 5-HT6 receptor (unknown origin) assessed as inhibition of radioligand binding at 10 uM by radioligand competition binding assay
[24] = biological target: T8, 5-hydroxytryptamine receptor 7; assay: Binding affinity to 5-HT7 receptor (unknown origin) assessed as inhibition of radioligand binding at 10 uM by radioligand competition binding assay
[25] = biological target: Alpha-2A adrenergic receptor (Homo sapiens) (UniProt P08913); assay: Binding affinity to andrenergic alpha2A receptor (unknown origin) assessed as inhibition of radioligand binding at 10 uM by radioligand competition binding assay
[26] = biological target: Alpha-2B adrenergic receptor (Homo sapiens) (UniProt P18089); assay: Binding affinity to andrenergic alpha2B receptor (unknown origin) assessed as inhibition of radioligand binding at 10 uM by radioligand competition binding assay
[27] = biological target: T2, Beta-1 adrenergic receptor; assay: Binding affinity to andrenergic beta1 receptor (unknown origin) assessed as inhibition of radioligand binding at 10 uM by radioligand competition binding assay
Target sequence in this assay (P08588 whole entry, looked up): as the sequence (P08588 whole entry) above

[28] = biological target: T1, Beta-2 adrenergic receptor; assay: Binding affinity to andrenergic beta2 receptor (unknown origin) assessed as inhibition of radioligand binding at 10 uM by radioligand competition binding assay
Target sequence in this assay (P07550 whole entry, looked up): as the sequence (P07550 whole entry) above

[29] = biological target: T3, Beta-3 adrenergic receptor; assay: Binding affinity to andrenergic beta3 receptor (unknown origin) assessed as inhibition of radioligand binding at 10 uM by radioligand competition binding assay
Target sequence in this assay (P13945 whole entry, looked up): as the sequence (P13945 whole entry) above

Rattus norvegicus = species: Rattus norvegicus; assay: Binding affinity to rat GABAA BZP receptor assessed as inhibition of radioligand binding by radioligand competition binding assay; conditions: concentration not given here
[30] = biological target: Sodium-dependent serotonin transporter (Homo sapiens) (UniProt P31645); assay: Binding affinity to SERT (unknown origin) assessed as inhibition of radioligand binding by radioligand competition binding assay; conditions: concentration not given here

T4 sequence (P28222 whole entry): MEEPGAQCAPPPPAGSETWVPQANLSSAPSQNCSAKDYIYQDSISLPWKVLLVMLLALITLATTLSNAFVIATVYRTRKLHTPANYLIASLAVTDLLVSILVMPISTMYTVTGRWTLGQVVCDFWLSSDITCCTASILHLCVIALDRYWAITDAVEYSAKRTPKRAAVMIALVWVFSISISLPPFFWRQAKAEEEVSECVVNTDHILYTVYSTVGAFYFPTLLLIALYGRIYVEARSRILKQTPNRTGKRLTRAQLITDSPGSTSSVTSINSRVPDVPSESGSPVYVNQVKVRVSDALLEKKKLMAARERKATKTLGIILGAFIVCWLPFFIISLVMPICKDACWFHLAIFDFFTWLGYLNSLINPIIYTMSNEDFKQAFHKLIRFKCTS
T8 sequence (P34969 whole entry): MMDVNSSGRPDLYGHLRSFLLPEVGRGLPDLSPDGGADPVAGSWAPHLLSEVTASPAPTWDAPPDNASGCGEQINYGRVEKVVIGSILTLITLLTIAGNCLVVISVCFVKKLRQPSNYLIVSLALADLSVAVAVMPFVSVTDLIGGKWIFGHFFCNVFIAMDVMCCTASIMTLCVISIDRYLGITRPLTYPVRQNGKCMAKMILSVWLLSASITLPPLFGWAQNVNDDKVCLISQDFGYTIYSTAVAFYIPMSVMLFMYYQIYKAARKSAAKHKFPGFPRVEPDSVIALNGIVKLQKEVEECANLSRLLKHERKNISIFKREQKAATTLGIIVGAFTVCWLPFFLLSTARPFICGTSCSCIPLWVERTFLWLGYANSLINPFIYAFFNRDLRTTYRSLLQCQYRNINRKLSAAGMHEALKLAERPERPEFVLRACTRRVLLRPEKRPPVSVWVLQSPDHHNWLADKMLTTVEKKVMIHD
T7 sequence (P50406 whole entry): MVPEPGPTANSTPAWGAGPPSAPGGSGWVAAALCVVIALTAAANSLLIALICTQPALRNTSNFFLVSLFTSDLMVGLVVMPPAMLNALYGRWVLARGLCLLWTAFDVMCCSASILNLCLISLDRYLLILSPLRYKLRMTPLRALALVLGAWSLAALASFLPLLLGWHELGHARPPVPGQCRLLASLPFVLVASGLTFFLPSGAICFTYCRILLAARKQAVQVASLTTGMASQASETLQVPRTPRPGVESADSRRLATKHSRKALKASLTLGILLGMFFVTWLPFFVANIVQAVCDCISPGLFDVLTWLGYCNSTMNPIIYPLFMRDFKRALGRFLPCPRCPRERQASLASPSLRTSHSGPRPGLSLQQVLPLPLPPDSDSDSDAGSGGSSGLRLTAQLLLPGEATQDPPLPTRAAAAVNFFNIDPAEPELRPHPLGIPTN
T6 sequence (P41595 whole entry): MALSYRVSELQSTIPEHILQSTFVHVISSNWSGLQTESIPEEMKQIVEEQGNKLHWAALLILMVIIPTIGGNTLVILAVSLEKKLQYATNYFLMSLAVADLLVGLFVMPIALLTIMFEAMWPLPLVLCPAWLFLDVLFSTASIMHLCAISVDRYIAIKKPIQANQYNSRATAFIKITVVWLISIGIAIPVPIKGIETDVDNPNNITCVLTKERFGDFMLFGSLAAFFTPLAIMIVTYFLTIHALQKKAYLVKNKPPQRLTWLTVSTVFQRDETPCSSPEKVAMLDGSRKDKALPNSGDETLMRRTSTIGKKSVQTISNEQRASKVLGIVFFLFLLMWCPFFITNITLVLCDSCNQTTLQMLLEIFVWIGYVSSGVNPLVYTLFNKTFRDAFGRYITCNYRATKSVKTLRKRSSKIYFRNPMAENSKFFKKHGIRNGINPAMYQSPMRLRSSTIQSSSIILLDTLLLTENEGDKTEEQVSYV
T5 sequence (P28221 whole entry): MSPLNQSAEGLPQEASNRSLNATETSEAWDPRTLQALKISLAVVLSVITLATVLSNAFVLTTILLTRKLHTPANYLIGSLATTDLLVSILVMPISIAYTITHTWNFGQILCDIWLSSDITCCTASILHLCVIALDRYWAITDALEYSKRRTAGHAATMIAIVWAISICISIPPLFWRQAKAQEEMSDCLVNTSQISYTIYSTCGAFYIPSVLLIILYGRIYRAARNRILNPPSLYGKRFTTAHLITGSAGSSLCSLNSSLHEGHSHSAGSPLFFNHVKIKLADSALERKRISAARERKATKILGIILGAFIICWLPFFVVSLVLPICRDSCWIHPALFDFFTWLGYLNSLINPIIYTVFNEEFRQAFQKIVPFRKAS
Chain of Alpha-2A adrenergic receptor (P08913 whole entry): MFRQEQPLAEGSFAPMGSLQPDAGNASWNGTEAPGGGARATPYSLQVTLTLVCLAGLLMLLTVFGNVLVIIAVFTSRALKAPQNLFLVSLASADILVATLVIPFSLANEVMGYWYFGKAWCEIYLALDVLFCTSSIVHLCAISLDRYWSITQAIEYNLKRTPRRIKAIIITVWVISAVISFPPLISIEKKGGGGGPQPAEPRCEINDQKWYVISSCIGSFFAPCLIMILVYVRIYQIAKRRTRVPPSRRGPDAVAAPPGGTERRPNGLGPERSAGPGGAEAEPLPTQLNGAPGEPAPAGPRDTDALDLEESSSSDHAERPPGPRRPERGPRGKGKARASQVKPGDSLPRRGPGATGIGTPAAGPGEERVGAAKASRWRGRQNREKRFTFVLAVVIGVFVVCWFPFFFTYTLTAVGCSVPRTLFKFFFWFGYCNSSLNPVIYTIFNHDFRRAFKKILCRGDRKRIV
Chain of Alpha-2A adrenergic receptor (Homo sapiens) (P08913 whole entry): as above

## COc1cc2c3c(c1OC)-c1ccccc1[C@@H](O)[C@@H]3NCC2
[1]
  pIC50: 8.85
[2]
  pIC50: 8.77
[3]
  pIC50: 6.62
Homo sapiens
  Ratio IC50: 150
[4]
  pIC50: 7.77
[5]
  pIC50: 8.16
[6]
  pKi: 7.15
[7]
  pKi: 5.92
[8]
  pKi: 6.07
[9]
  pKi: 6.61
[10]
  pKi: 6.06
[11]
  pKi: 6.92
[12]
  pKi: 5.94
[13]
  pKi: 6.24
[14]
  pKi: 7.72
[15]
  pKi: 7.89
[16]
  pKi: 6.51
[17]
  Activity: inactive
[18]
  Activity: inactive
[19]
  inhibition: > 50%
[20]
  inhibition: > 50%
[21]
  inhibition: > 50%
[22]
  inhibition: > 50%
[23]
  inhibition: > 50%
[24]
  inhibition: > 50%
[25]
  inhibition: > 50%
[26]
  inhibition: > 50%
[27]
  inhibition: > 50%
[28]
  inhibition: > 50%
[29]
  inhibition: > 50%
Rattus norvegicus
  inhibition: < 50%
[30]
  inhibition: < 50%
